Results published in ChEMBL document CHEMBL4177755, “Combating Drug-Resistant Fungi with Novel Imperfectly Amphipathic Palindromic Peptides” (J Med Chem, 2018).

Experiments:
[1] = Antibacterial activity against Salmonella pullorum ATCC 7913 after 24 hrs; type: functional, Salmonella enterica subsp. enterica serovar Pullorum; conditions: Salmonella enterica, ATCC 7913, 24 h
Summary of the method: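 Broth microdilution. Mid-log bacteria in MHB at a final (0.5−1) × 10^5 CFU/mL were mixed with equal volumes of peptide serially diluted in 0.2% BSA. Plates were incubated 24 h at 37 °C and read at A492. MIC is the lowest concentration inhibiting 95% of growth. Each test was repeated at least 3 times.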

Candida albicans [2] = assay: Antifungal activity against Candida albicans cgmcc 2.2086 in presence of KCl by broth dilution method; type: functional
Candida albicans [3] = assay: Fungicidal activity against Candida albicans SP3903 after 96 hrs; type: functional; conditions: SP3903, 96 h, read-out: MFC99.9
Summary of the method: (§1)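 After the 48 h, 28 °C broth microdilution in MOPS-buffered RPMI 1640 (inoculum (0.5−1) × 10^3 CFU/mL), 50 μL from each well was plated on YM agar for a further 48 h at 28 °C. MFC is the lowest concentration killing at least 99.9% of cells. Triplicate, three biological replicates.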

Candida albicans [4] = assay: Fungicidal activity against fluconazole-resistant Candida albicans 56214 after 96 hrs; type: functional; conditions: Candida albicans, 56214, 96 h; read-out: MFC99.9; summary of the method: as §1
Candida albicans [5] = assay: Fungicidal activity against Candida albicans SP3931 after 96 hrs; type: functional; conditions: SP3931, 96 h, read-out: MFC99.9; summary of the method: as §1
Erythrocyte = assay: Hemolytic activity in human RBC after 1 hr; type: ADME, cell-based
Summary of the method: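 Fresh human erythrocytes, diluted 10-fold in PBS pH 7.4, were mixed with equal volumes of peptide and held 1 h at 37 °C. After centrifugation at 1000g, supernatant hemoglobin was read at 576 nm. PBS set 0% and 0.1% Triton X-100 set 100% lysis. MHC is the concentration causing 10% hemolysis. At least three experiments were run, each in technical triplicate.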

Staphylococcus aureus [6] = assay: Bactericidal activity against methicillin-resistant Staphylococcus aureus ATCC 4330; type: functional; conditions: read-out: MBC99.9
Summary of the method: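 Bacteria at (0.5−1) × 10^5 CFU/mL in MHB were exposed to serially diluted peptide (0.2% BSA) for 24 h at 37 °C, then 50 μL aliquots were plated on agar overnight. MBC is the lowest concentration killing >99.9% of cells. At least 3 repeats.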

Candida albicans [7] = assay: Antifungal activity against Candida albicans isolated from alveolar fluid after 48 hrs by broth microdilution method; type: functional
Summary of the method: (§2)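 Modified CLSI M27-A2 broth microdilution. Yeast at (0.5−1) × 10^3 CFU/mL in MOPS-buffered RPMI 1640 was mixed 1:1 with peptide serially diluted in 0.2% BSA and incubated 48 h at 28 °C. Absorbance was read at 492 nm; MIC is the lowest concentration inhibiting 95% of growth. Triplicate, three biological replicates.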

[8] = Cytotoxicity against HEK293T cells assessed as cell viability at 2 to 64 uM after 24 hrs by MTT assay relative to control; type: cell-based, HEK-293T; conditions: human, read-out: Activity
Summary of the method: (§3)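 MTT viability assay. RAW264.7 or HEK293T cells at (1.0−2.0) × 10^5 per well were exposed to a peptide concentration series for 24 h at 37 °C in 5% CO2. MTT was then added at 0.5 mg/mL final for 4 h; formazan was dissolved in DMSO and read at 570 nm. Results average three independent trials.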

Candida albicans [9] = assay: Antifungal activity against Candida albicans cgmcc 2.2086 in presence of NH4Cl by broth dilution method; type: functional
Pichia kudriavzevii = assay: Fungicidal activity against Candida krusei cgmcc 2.1857 after 96 hrs; type: functional; conditions: cgmcc 2.1857, 96 h, read-out: MFC99.9
Summary of the method: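 Wells from the 48 h, 28 °C RPMI 1640/MOPS microdilution plates were plated on YM agar and incubated a further 48 h at 28 °C. MFC is the lowest concentration killing at least 99.9% of cells. Run in triplicate with three biological replicates.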

Escherichia coli [10] = assay: Antibacterial activity against Escherichia coli ATCC 25922 after 18 hrs in presence of NaCl by broth dilution method; type: functional; conditions: ATCC 25922, 18 h
Candida albicans [11] = assay: Antifungal activity against Candida albicans cgmcc 2.2086 in presence of CaCl2 by broth dilution method; type: functional
Candida albicans [12] = assay: Antifungal activity against fluconazole-resistant Candida albicans 17546 after 48 hrs by broth microdilution method; type: functional; conditions: Candida albicans, 17546, 48 h; summary of the method: as §2
Candida albicans [13] = assay: Antifungal activity against Candida albicans SP3931 after 48 hrs by broth microdilution method; type: functional; conditions: SP3931, 48 h; summary of the method: as §2
Staphylococcus aureus [14] = assay: Bactericidal activity against Staphylococcus aureus ATCC 25923; type: functional; conditions: read-out: MBC99.9
Summary of the method: (§4)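 Wells from the 24 h, 37 °C MHB microdilution plates (bacteria at a final (0.5−1) × 10^5 CFU/mL; peptide diluted in 0.2% BSA) were plated on agar and incubated overnight. MBC is the lowest concentration killing >99.9% of cells. Each test was reproduced at least 3 times.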

Escherichia coli [15] = assay: Antibacterial activity against Escherichia coli ATCC 25922 after 18 hrs in presence of CaCl2 by broth dilution method; type: functional; conditions: ATCC 25922, 18 h
Escherichia coli [16] = assay: Antibacterial activity against Escherichia coli ATCC 25922 after 18 hrs in presence of NH4Cl by broth dilution method; type: functional; conditions: ATCC 25922, 18 h
Candida albicans [17] = assay: Fungicidal activity against fluconazole-resistant Candida albicans 56452 after 96 hrs; type: functional; conditions: Candida albicans, 56452, 96 h; read-out: MFC99.9; summary of the method: as §1
Candida albicans [18] = assay: Fungicidal activity against Candida albicans SP3902 after 96 hrs; type: functional; conditions: SP3902, 96 h, read-out: MFC99.9; summary of the method: as §1
Candida parapsilosis = assay: Antifungal activity against Candida parapsilosis cgmcc 2.3989 after 48 hrs by broth microdilution method; type: functional; conditions: Lodderomyces parapsilosis, cgmcc 2.3989, 48 h
Summary of the method: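 Modified CLSI M27-A2 broth microdilution. Yeast were suspended in MOPS-buffered RPMI 1640 at a final (0.5−1) × 10^3 CFU/mL and mixed 1:1 with peptide serially diluted in 0.2% BSA. Plates were incubated 48 h at 28 °C and read at A492. MIC is the lowest concentration giving 95% inhibition. Run in triplicate with three biological replicates.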

Staphylococcus aureus [19] = assay: Antibacterial activity against methicillin-resistant Staphylococcus aureus ATCC 4330 after 24 hrs; type: functional; conditions: ATCC 4330, 24 h
Summary of the method: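 Modified NCCLS broth microdilution. Mid-log bacteria at (0.5−1) × 10^5 CFU/mL in MHB were mixed 1:1 with peptide serially diluted in 0.2% BSA and incubated 24 h at 37 °C. Absorbance was read at 492 nm; MIC is the lowest concentration inhibiting 95% of growth. At least 3 repeats.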

Escherichia coli [20] = assay: Antibacterial activity against Escherichia coli ATCC 25922 after 18 hrs in presence of ZnCl2 by broth dilution method; type: functional; conditions: ATCC 25922, 18 h
[21] = Cytotoxicity against mouse RAW264.7 cells assessed as cell viability at 2 to 64 uM after 24 hrs by MTT assay relative to control; type: cell-based; conditions: read-out: Activity; summary of the method: as §3
Salmonella typhimurium = assay: Bactericidal activity against Salmonella typhimurium ATCC 14028; type: functional, Salmonella enterica subsp. enterica serovar Typhimurium; conditions: Salmonella enterica, read-out: MBC99.9; summary of the method: as §4
Candida albicans [22] = assay: Fungicidal activity against Candida albicans 14936 after 96 hrs; type: functional; conditions: Candida albicans, 14936, 96 h; read-out: MFC99.9; summary of the method: as §1
Escherichia coli [23] = assay: Antibacterial activity against Escherichia coli ATCC 25922 after 18 hrs in presence of MgCl2 by broth dilution method; type: functional; conditions: ATCC 25922, 18 h

H-RRLRLLLRLRR-NH2
MIC95 [1]: 2 µM
MIC (Candida albicans [2]): 32 µM
MFC (Candida albicans [3]): 2 µM
MFC (Candida albicans [4]): 8 µM
MFC (Candida albicans [5]): 16 µM
HC10 (Erythrocyte): > 128 µM
MBC (Staphylococcus aureus [6]): 16 µM
MIC95 (Candida albicans [7]): 4 µM
viability at 24 h, up to 64 µM [8]: 70 to 80%
MIC (Candida albicans [9]): 8 µM
MFC (Pichia kudriavzevii): 8 µM
MIC (Escherichia coli [10]): 4 µM
MIC (Candida albicans [11]): 64 µM
MIC95 (Candida albicans [12]): 8 µM
MIC95 (Candida albicans [13]): 8 µM
MBC (Staphylococcus aureus [14]): 8 µM
MIC (Escherichia coli [15]): 4 µM
MIC (Escherichia coli [16]): 4 µM
MFC (Candida albicans [17]): 8 µM
MFC (Candida albicans [18]): 4 µM
MIC95 (Candida parapsilosis): 64 µM
MIC95 (Staphylococcus aureus [19]): 8 µM
MIC (Escherichia coli [20]): 4 µM
viability at 24 h, up to 64 µM [21]: 70 to 80%
MBC (Salmonella typhimurium): 4 µM
MFC (Candida albicans [22]): 8 µM
MIC (Escherichia coli [23]): 2 µM

H-LLRRLRRLL-NH2
MIC95 [1]: 32 µM
MIC (Candida albicans [2]): 64 µM
MFC (Candida albicans [3]): 16 µM
MFC (Candida albicans [4]): 32 µM
MFC (Candida albicans [5]): 32 µM
HC10 (Erythrocyte): > 128 µM
MBC (Staphylococcus aureus [6]): 16 µM
MIC95 (Candida albicans [7]): 64 µM
viability at 24 h, up to 64 µM [8]: 70 to 80%
MIC (Candida albicans [9]): 32 µM
MFC (Pichia kudriavzevii): 8 µM
MIC (Escherichia coli [10]): 16 µM
MIC (Candida albicans [11]): 64 µM
MIC95 (Candida albicans [12]): 64 µM
MIC95 (Candida albicans [13]): 32 µM
MBC (Staphylococcus aureus [14]): 32 µM
MIC (Escherichia coli [15]): 64 µM
MIC (Escherichia coli [16]): 16 µM
MFC (Candida albicans [17]): 32 µM
MFC (Candida albicans [18]): > 64 µM
MIC95 (Candida parapsilosis): > 64 µM
MIC95 (Staphylococcus aureus [19]): 8 µM
MIC (Escherichia coli [20]): 16 µM
viability at 24 h, up to 64 µM [21]: 70 to 80%
MBC (Salmonella typhimurium): 32 µM
MFC (Candida albicans [22]): > 64 µM
MIC (Escherichia coli [23]): 16 µM
